Rows were chosen to be rich in hits. Some 3.2% of all compounds tested hit in one or more screens of this group.
DAX1 inh-1: DAX1 (NR0B1) inhibitors, primary screen, cell-based, HEK293, Gal4-DAX1, luciferase luminescence; HEK293 Gal4-DAX1 luciferase reporter; inhibition, % at 6.75 µM; 340,000 compounds, 0.99% hits; Nuclear receptor subfamily 0 group B member 1 (Homo sapiens), P51843;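 active = inhibition above the mean over all tested compounds plus 3 SD, cut at about 4.2% in these data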;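 note: inhibition shows as a rise in luminescence from relieved DAX1 repression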
JMJD2C inh: inhibitors of GASC-1 histone demethylase, primary screen, biochemical, fluorescence, DELFIA europium; GST-JMJD2C(1-420) H3K9me3 demethylation; inhibition, % at 2.35 µM; 330,000 compounds, 0.069% hits;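 active = more than half of a compound's replicate wells show inhibition beyond 50%, single wells judged on their own value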;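 note: signal counts dimethyl H3K9 product captured on neutravidin plate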
DAX1 inh-2: DAX1 (NR0B1) inhibitors on StAR promoter, primary screen, cell-based, luminescence, SF-1 (NR5A1), full-length DAX-1 | 370,000 compounds, 1.1% hits | HEK293T StAR-luciferase reporter, SF-1/DAX-1 repression relief | inhibition, % at 6.8 µM;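 active = inhibition above the mean over all tested compounds plus 3 SD, cut at about 3.6% in these data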;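 note: higher inhibition means more luminescence from relief of DAX-1 repression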
SMARCA2 act: SMARCA2 (BRM) function activators, primary screen, cell-based, luminescence, high throughput; MG213 cells, MMTV-luciferase reporter, dexamethasone, overnight; activation, % at 9.1 µM; 370,000 compounds, 1% hits; AID 652017, 2013; in the data active = activation above about 7.8%
NR2E3 ag-1: NR2E3 agonists in two-hybrid cells, primary screen, cell-based, luminescence, CHO-S, Gal4-NCOR/VP16-NR2E3. luciferase. inhibition of corepressor binding, % at 3.98 µM. 360,000 compounds, 0.35% hits. AID 602229, 2012;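 active = inhibition above the mean of all tested compounds plus 3 SD, cut at about 70% in these data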;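 note: higher means lower luciferase signal from less NR2E3 corepressor binding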
NR2E3 ag-2: inhibitors of NR2E3-RetCOR corepressor binding, primary screen, NR2E3 agonist project, biochemical, TR-FRET, GST-NR2E3, biotin-RetCOR. 320,000 compounds, 0.12% hits. inhibition of corepressor binding, % at 4.78 µM. AID 2300, 2010. Photoreceptor-specific nuclear receptor (Homo sapiens), Q9Y5X4. 1536-well;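 active = percent inhibition above the cutoff of mean plus 3 SD of all tested compounds, set per screening campaign, cut at about 20% in these data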
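Format: 1536-well format; test system: GST-NR2E3 and biotin-RetCOR proteins; read-out basis: percent inhibition of TR-FRET ratio; timing: 5 h incubation at 4 °C; detection: time-resolved FRET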
DAX1 inh confirm: DAX1 (NR0B1) inhibitors relieving SF-1 repression, confirmation, cell-based, luminescence, HEK293T, full-length DAX-1, SF-1 activated StAR promoter; shares compounds with DAX1 inh-2; HEK293T StAR-promoter luciferase reporter, SF-1/DAX-1 repression; inhibition, % at 6.8 µM; 2,400 compounds, 87% hits;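 active = inhibition above the average of every tested compound plus 3 SD, cut at about 3.8% in these data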
Target sequence (P51843 whole entry, looked up): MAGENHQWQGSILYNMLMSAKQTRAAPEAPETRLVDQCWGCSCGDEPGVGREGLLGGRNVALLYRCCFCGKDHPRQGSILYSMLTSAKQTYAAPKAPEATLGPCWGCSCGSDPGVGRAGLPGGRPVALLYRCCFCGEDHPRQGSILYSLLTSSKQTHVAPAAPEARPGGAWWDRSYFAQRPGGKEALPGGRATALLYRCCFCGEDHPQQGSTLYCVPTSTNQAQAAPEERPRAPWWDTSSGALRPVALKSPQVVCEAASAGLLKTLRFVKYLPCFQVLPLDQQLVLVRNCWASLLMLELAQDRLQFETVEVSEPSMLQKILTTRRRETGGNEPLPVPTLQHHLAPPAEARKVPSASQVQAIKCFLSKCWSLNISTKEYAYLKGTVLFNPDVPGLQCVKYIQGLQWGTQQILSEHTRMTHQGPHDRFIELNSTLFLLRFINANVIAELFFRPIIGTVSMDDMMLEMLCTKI
SF1 AF2mut Luc: StAR reporter signal changes without DAX1, counter-screen for DAX1 inhibitor project, cell-based, luminescence, AF-2 mutant SF-1, transactivation. shares compounds with DAX1 inh-2. HEK293 StAR-luciferase, SF-1 AF2 mutant. inhibition, % at 6.8 µM. 2,400 compounds, 78% hits. AID 652136, 2013;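 active = inhibition above the mean of all tested compounds plus 3 SD, cut at about 3% in these data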
Numbers stand for hits; i = inactive; nt = no result given.

SMILES	DAX1 inh-1	JMJD2C inh	DAX1 inh-2	SMARCA2 act	NR2E3 ag-1	NR2E3 ag-2	DAX1 inh confirm	SF1 AF2mut Luc
O=C(N/N=C/C(Br)=C/c1ccccc1)C(O)c1ccccc1 (stereo not given)	i	i	i	i	i	i	nt	nt
Cc1c(C(=O)Nc2nc3ccccc3[nH]2)oc2ccccc12	i	i	5.7	i	i	i	14	7.4
Cc1[nH]nc2c1C(c1ccccc1)N(Cc1ccccc1)C2=O (stereo not given)	nt	nt	i	i	nt	nt	nt	nt
O=C(CN1CCN(c2ccccc2)CC1)Nc1ccccc1C(=O)NCCc1ccccc1	i	nt	4.7	i	i	nt	6.7	4.8
O=C(Nc1ccc(Cl)cc1Cl)c1ccc2c(c1)OCCO2	i	i	8.7	i	i	i	17	6.7
O=C(Nc1nc2ccccc2[nH]1)c1ccc(Br)o1	i	i	6.0	i	i	i	7.9	5.2
O=C1NN(c2ccccc2)C(=O)/C1=C/c1coc2ccccc2c1=O	i	i	4.8	i	i	i	i	i
CCC(=O)Nc1cc(C(=O)OCC(=O)c2ccccc2Cl)ccc1C	i	i	i	i	i	i	nt	nt
Cc1ccc(C)c(OCC(=O)O/N=C(\N)c2cccnc2)c1	i	i	i	i	i	i	nt	nt
COc1cccc2sc(N(C)c3ccccc3)nc12	i	i	4.6	i	i	i	11	6.4
COc1ccc(C(CNC(=O)c2cccc(NC(=O)c3cccs3)c2)N2CCCC2)cc1 (stereo not given)	i	i	4.5	i	i	i	6.4	3.7
Cc1ccc(-c2nc3cc(NC(=O)C(C)C)ccc3o2)cc1	i	i	5.1	i	i	i	14	4.4
O=C(Nc1ccc(NC(=O)c2ccco2)nc1)c1cccc(F)c1	i	i	i	i	i	i	nt	nt
CC(=O)N(C)c1ccc(C=C2C=Cc3ccccc32)cc1	i	nt	4.9	i	i	nt	i	i
COC(=O)[C@]12C[C@H](CC(=O)NCc3ccc(OC)c(OC)c3)C(=O)N(Cc3ccc(Cl)cc3Cl)C1=C[C@H](C1CCCC1)O[C@@H]2C	nt	nt	i	i	nt	nt	nt	nt
CCCc1ccc2oc(C(=O)NCc3nnc(C)o3)c(C)c2c1	i	i	5.1	i	i	nt	7.3	5.1
N#Cc1c(NC(=O)CSc2ncn[nH]2)sc2c1CCCCC2	i	i	i	i	i	i	nt	nt
Cc1ccc(-c2nc3ccc(C)cn3c2Cc2ccsc2)cc1	nt	nt	11	i	i	nt	7.0	3.0
OC[C@@H]1CC[C@@H](Cc2ccc(-c3ccccc3)cc2)O1	i	nt	5.6	i	i	nt	6.7	4.8
Cc1ccc(C=NNC(=O)CSc2nc3sc4c(c3c(=O)n2-c2ccccc2)CCCC4)s1	nt	nt	i	i	nt	nt	nt	nt
O=C(CN1C(=O)C2(OCCCO2)c2ccccc21)NCc1ccc(F)cc1	nt	nt	i	i	nt	nt	nt	nt
O=C(Cn1cc(C(F)(F)F)ccc1=O)N1CCCc2ccccc21	i	i	i	i	i	nt	nt	nt
CC(=O)c1cccc(NC(=O)c2ccc(NS(C)(=O)=O)cc2)c1	i	i	i	i	i	i	nt	nt
COc1ccc(N=C2C(=S)N(c3ccc(OC)cc3)C(=NS(=O)(=O)c3ccccc3)N2c2ccccc2)cc1	i	nt	8.2	i	i	nt	i	4.2
Cc1ccc2nc(-c3cccc(Cl)c3)c(Cc3cccc(F)c3)n2c1	nt	nt	4.8	i	i	nt	i	i
SMILES	DAX1 inh-1	JMJD2C inh	DAX1 inh-2	SMARCA2 act	NR2E3 ag-1	NR2E3 ag-2	DAX1 inh confirm	SF1 AF2mut Luc
COc1ccc(CCN(Cc2cccs2)S(=O)(=O)c2ccc(C)s2)cc1OC	nt	nt	i	i	nt	nt	nt	nt
COC(=O)C1=CN(c2ccc(C(C)(C)C)cc2)C(N)=C(C#N)C1c1ccccc1F (stereo not given)	nt	nt	i	i	nt	nt	nt	nt
O=C1c2ccccc2C(=O)C1c1ccc2ccccc2n1	4.2	i	5.8	i	i	i	i	i
O=C(O)c1ccc(N=Nc2c(O)[nH]c3ccccc23)cc1	i	i	5.9	i	i	i	11	5.7
CCC(=O)Nc1ccc(-c2nnc(-c3ccccc3)o2)cc1	i	i	4.5	i	i	i	14	4.5
COC(=O)[C@H](C(C)C)N1Cc2nnn(Cc3ccc(C)cc3)c2-c2cc(F)ccc2S1(=O)=O	nt	nt	i	i	nt	nt	nt	nt
O=C(OCc1nc2ccccc2s1)c1cccs1	4.9	i	5.6	i	i	i	15	6.3
CN(C)S(=O)(=O)c1cccc(C(=O)Nc2ccccc2)c1	i	i	i	i	i	i	nt	nt
Cc1ccc(/C=N/Nc2ccc3ccccc3n2)o1	i	nt	11	i	i	i	5.8	i
O=C(CCNC(=O)c1ccc(Cl)cc1)NCCC1=CCCCC1	i	i	5.4	i	i	i	5.8	5.8
Cc1ccc(NC(=O)COC(=O)CN2C(=O)C3CCCCC3C2=O)cc1S(=O)(=O)N1CCOCC1 (stereo not given)	i	i	i	i	i	i	nt	nt
O=C(NCc1ccccc1)C1Cc2ccccc2CN1C(=O)c1ccco1 (stereo not given)	i	i	i	i	i	i	nt	nt
O=Nc1c2cc3ccccc3[nH]c-2c2ccccc12	i	nt	7.7	i	i	nt	9.8	8.4
CC(C)(C)c1ccc(C(=O)NC(=S)NNC(=O)COc2ccccc2)cc1	i	i	12	i	i	i	i	i
CN1C(=O)C[C@@](C#N)(C(=O)N2CCCC2)[C@H]1c1ccccc1	nt	nt	i	i	nt	nt	nt	nt
CCCN1CCC(=NNC(=O)c2ccc(Br)o2)CC1	i	i	i	i	i	i	nt	nt
CCCn1c(C)cc(C(=O)COC(=O)c2nccnc2N)c1C	i	i	5.7	i	i	i	14.9	5.6
O=C(CSc1nnc(-c2ccncc2)o1)Nc1cc(F)ccc1F	i	i	4.9	i	i	i	5.2	5.9
CN1/C(=C\C(=O)c2cccs2)Sc2ccccc21	i	i	4.6	i	i	i	10.4	7.0
Cc1ccc(NC(=O)c2ccc(OCC3CCCO3)cc2)nc1 (stereo not given)	i	i	8.3	i	i	i	6.7	3.3
